Screens: PubChem BioAssay, several laboratories
The sample as a whole holds a higher share of hits than the screen did.
PolyA inhibitor = inhibitors of polyadenylation in S. cerevisiae; S. cerevisiae SKY197-pL101 polyadenylation reporter, beta-gal luminescence; efflux-impaired pdr1/pdr3 knockout yeast; score 100 = 6 SD above DMSO; AID 1875; activity score, % at 12 µM; hit rate 0.02% among 300,000;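 active = lowest replicate activity score at least 50, where 100 means six control SD above control mean; inconclusive = lowest score under 50 but half or more replicates reach 50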;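 note: yeast exposed to compound for 9 h at 30 °C; higher score means more reporter readthrough which indicates perturbed polyadenylation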
Calb FLC = affects C. albicans growth with fluconazole. C. albicans CaCi-2 (fluconazole-resistant clinical isolate) + fluconazole, Alamar Blue growth, 48 h. growth inhibition, % (no concentration beside the values). hit rate 0.57% among 300,000. AID 1979;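 active = growth inhibition above about 58% in most replicates, limit read from the data, passing the limit was not always enough; inconclusive = exactly half the replicates above a set limit; inactive = most replicates below a set limit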;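 note: all wells also contain fluconazole at 8 µg/ml as a sub-toxic cotreatment; 0% = median of DMSO wells and 100% = median of geldanamycin control wells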
NALP1 yeast inh = blocks the NALP1 inflammasome reconstituted in yeast. S. cerevisiae NALP1/ASC/caspase-1 growth, X-gal OD620, 72 h. inhibition, % at 10 µM. hit rate 0.61% among 280,000; in the data active = inhibition mostly above about 24%, no sharp cut-off; inactive = mostly below about 32%
T cruzi repl = T. cruzi replication inhibition; T. cruzi beta-gal in NIH3T3, luminescence, 90 h; inhibition, % (concentration not given with the values); hit rate 1.4% among 300,000; AID 1885;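 active = mean inhibition across valid replicates above about 55%, limit read from the data; inconclusive = mean below that limit but half or more replicates reach it; inactive = mean below it, under half of replicates reach it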;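 note: signal also drops with host cell toxicity which is not excluded here; 0% = plate median of DMSO wells and 100% = zero luminescence signal; higher percent means less beta-gal luminescence so fewer parasites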
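Material: NIH/3T3 host cells with β-galactosidase reporter T. cruzi; Input: 5,000 host fibroblasts per well; Medium: DMEM, 2% fetal bovine serum; Compound: 50 nL DMSO compound solution per well; Schedule: 3 h host attachment, then at least 90 h co-culture; Detection: luminescent β-galactosidase signal after 60 min lysis.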
L major viab = Leishmania major promastigote growth inhibition. Leishmania major promastigotes, resazurin fluorescence viability. inhibition, % at 10 µM. hit rate 9% among 200,000; in the data active = inhibition above about 50%;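 note: promastigotes grown with compound for 44 hours at 28 °C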
NLRP3 yeast inh = inhibitors of NALP3 inflammasome in yeast; Yeast reconstituted NLRP3/ASC/caspase-1, beta-gal luminescence, 24 h; inhibition, % at 10 µM; hit rate 0.39% among 330,000; AID 2825;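 active = inhibition of 50% or more; inactive = inhibition below 50%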;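 note: plate controls were induced DMSO wells for no effect and uninduced yeast grown without galactose for full effect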
Numbers without * were called inactive; ? = inconclusive; / = not tested or not shown; ! = repeats disagree.

SMILES	PolyA inhibitor	Calb FLC	NALP1 yeast inh	T cruzi repl	L major viab	NLRP3 yeast inh
O=C1c2ccc([N+](=O)[O-])cc2S(=O)(=O)N1Cc1ccccc1	-11	-7	1	-12	/	10
Cc1ccc(SCC(=O)OCC(=O)NCCC2=CCCCC2)cc1	7	2	/	3	/	17
CCCCCCCCCS(=O)(=O)N/N=C/c1cccc([N+](=O)[O-])c1	23	-9	28	-21	-4	11
O=C(Nc1ccc(OCC(F)(F)C(F)F)c(C(F)(F)F)c1)c1ccccc1	-23	12	/	16	2	14
O=C(CCNC(=O)c1ccccc1)NNC(=O)c1ccc(F)cc1	/	/	/	/	/	6
CC(C)(C)[C@@H]1C=C(C(=O)NC2CC2)O[C@H](OCc2ccc(CO)cc2)C1	?	-4	4	-15	99*	20
Cc1cc([N+](=O)[O-])nn1CCCC(=O)NC(C)c1ccccc1 (configuration not stated)	-4	1	16	9	51*	14
Oc1ccc(N2CCN(Cc3ccc(OCCCN4CCCCC4)cc3)CC2)cc1	-23	11	10	69*	48	30
O=Cc1ccccc1OCCOc1ccc([N+](=O)[O-])cc1	33	-3	-9	-16	52*	23
Cc1ccc(OCc2ccc(C(=O)Nc3nc4ccccc4n3Cc3ccccc3)o2)c([N+](=O)[O-])c1	-6	12	-12	43	7	13
Cc1ccc(N=Nc2c(N)[nH]n3c(=O)cc(-c4ccccc4)nc23)cc1	/	-28	7	/	94*	25
CN1CCN(CC(O)COCCOc2ccc(Br)cc2)CC1 (configuration not stated)	7	-2	18	59*	-8	-2
COc1cc(CNc2ccc(NC(C)=O)cc2)ccc1OCc1ccccc1C	-10	6	-52	-30	73*	23
Cc1ccc(S(=O)(=O)Nc2ccccc2CNc2ncc(Br)cc2Br)cc1	4	2	25	28	100*	-1
CN(C)c1ccc(N=C/C=C2/N(C)c3ccccc3C2(C)C)cc1	-24	-11	54*	32	90*	/
COc1ccc2c(c1)C(=O)C(=O)N2	-9	10	2	-16	-7	8
O=[N+]([O-])c1cc(C(F)(F)F)ccc1NCCCN1CCOCC1	-43	-16	19	16	88*	25
Cc1c(C(=O)NCc2cccnc2)sc2nc(-c3ccc(F)cc3)cn12	-17	9	/	1	96*	-2
OC1CCCN(C(=S)NCc2ccccc2)C1 (configuration not stated)	21	9	-21	3	0	15
CC1=Nc2cc(C(=O)NCc3ccco3)ccc2Sc2ccc(C)cc21	7	12	-48	-31	59*	13
O=C1CSC2=NCN(c3ccc4c(c3)OCO4)CN12	21	3	3	-2	14	23
COc1ccccc1NS(=O)(=O)c1ccc(N/N=C/c2ccccc2OCC(=O)O)c([N+](=O)[O-])c1	-29	2	19	11	-1	4
CCCc1nnc(SCC(=O)N2CCCCC2C)n1CCCOC (configuration not stated)	-4	-1	3	-13	-8	16
COc1ccc(CN2CCNC(=O)C2CC(=O)NCCCn2cccn2)c(OC)c1 (configuration not stated)	0	-11	-17	-25	-7	-10
Cc1c(NC(=O)COC(=O)c2cc3c4ccccc4n(C)c3s2)c(=O)n(-c2ccccc2)n1C	-13	1	5	14	96*	7
SMILES	PolyA inhibitor	Calb FLC	NALP1 yeast inh	T cruzi repl	L major viab	NLRP3 yeast inh
O=C(O)CCN1CC2([N+](=O)[O-])C=CC(=O)C([N+](=O)[O-])(C1)C2CC(=O)c1ccccc1 (configuration not stated)	6	-7	31	0	-1	5
COc1ccc(C(=O)OC(C)C(=O)NC2CCCc3ccccc32)cc1OC (configuration not stated)	/	/	/	/	/	18
Cc1c(N2C(=O)C3C4C=CC(C5CC45)C3C2=O)c(=O)n(-c2ccccc2)n1C (configuration not stated)	-14	3	20	3	/	-16
COc1ccc(C(C)(C)C)cc1NC(=O)Nc1ccc2c(c1)OCO2	13	-8	10	32	100*	23
CN1CCN(C2=Cc3ccc(Cl)cc3Sc3ccc(F)cc32)CC1	4	29	27	32	95*	7
COc1ccc(CN(C(=O)c2cc3ccccc3oc2=O)C2CCCC2)cc1	5	-5	11	4	46	1
COc1ccc(CN(C)CC(O)COc2ccc(-c3ccccc3)cc2)cc1OC (configuration not stated)	6	-5	32	58*	/	32
CC(=O)c1cccc(OCC(=O)c2cc(C)n(-c3cc(C)on3)c2C)c1	-9	-41	5	7	2	-6
CCc1cc2c(NCC(=O)O)ncnc2s1	-8	-19	39*	-11	-3	1
C#CC[N+](C)(C)CCCCCCCCCCCC	-22	79*	41	50	100*	46
Cc1cccn2c(=O)c(C=NCCO)c(NCc3ccco3)nc12	-15	4	-2	-7	14	13
O=C(CCNS(=O)(=O)c1ccc(Cl)cc1)Nc1ccncc1	6	-2	16	13	/	7
Cc1cccc(Nc2nc3c(s2)CCCC3)c1	-16	-2	30	33	62*	/
CN(C(=O)COC(=O)/C=C/c1ccccc1[N+](=O)[O-])c1ccccc1	-3	7	2	-18	3	3
CCc1ccc(N=CC2=C(O)CC(c3ccco3)CC2=O)cc1 (configuration not stated)	-3	-12	38*	-22	-7	16
Cc1ccccc1NS(=O)(=O)c1cc(C(N)=O)ccc1C	-11	3	6	-12	-2	10
Cc1cc(C)n2nc(CC(=O)NNC(=O)COc3ccccc3)nc2n1	4	-4	0	2	/	10
CCOC(=O)Cc1csc(NS(=O)(=O)c2ccc(NC(C)=O)cc2)n1	0	1	14	-3	/	24
O=C(CSc1nc(C2CC2)nc2ccccc12)N1c2ccccc2Sc2ccccc21	-14	1	21	59*	50*	0
O=C(Cn1c(C(=O)NCCCN2CCOCC2)cc2sccc21)c1ccccc1	6	-9	8	-7	81*	9
CCN(CC)CCCNC(=O)c1[nH]c2ccccc2c1Sc1ccc(Cl)cc1	-3	7	16	53	/	3
